Laboratory results published in ChEMBL document CHEMBL1158343, “Synthesis, antimicrobial and antiviral evaluation of substituted imidazole derivatives” (Eur J Med Chem, 2009).
Values after ≈ are worked out from the molar mass of the structure shown.

What was measured:
[1] = system: Vesicular stomatitis virus; assay: Antiviral activity against VSV infected in human HEL cells assessed as reduction in virus-induced cytopathogenicity after 3 days; format: functional, organism-based; details: 72 h
[2] = system: Escherichia coli; assay: Antimicrobial activity against Escherichia coli after 24 hrs by tube dilution method; format: functional
Outline: (§1)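 Tube dilution in DMSO (stock 100 mg/ml) with serial dilutions; incubation 37 °C for 48 h for C. albicans (other organisms' times truncated in text). MIC read as lowest concentration inhibiting visible growth. Norfloxacin (bacteria) and fluconazole (fungi) as reference drugs.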

[3] = system: Vesicular stomatitis virus; assay: Antiviral activity against VSV infected in human HeLa cells assessed as reduction in virus-induced cytopathogenicity after 3 days; format: functional, organism-based; details: 72 h
[4] = system: Candida albicans; assay: Antimicrobial activity against Candida albicans after 48 hrs by tube dilution method; format: functional; outline: as §1
[5] = system: Bacillus subtilis; assay: Antimicrobial activity against Bacillus subtilis after 24 hrs by tube dilution method; format: functional; outline: as §1
[6] = Cytotoxicity against human HEL cells assessed as alteration in cell morphology; format: cell-based
Outline: (§2)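 Uninfected cell cultures tested in parallel with the CPE-reduction antiviral assay; cells grown to confluency, then serial compound dilutions added and incubated at 37 °C (3 days in the parallel antiviral set-up). Read-out is microscopic examination of morphology; value is the minimum cytotoxic concentration, the lowest causing a microscopically detectable alteration of normal cell morphology.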

[7] = Cytotoxicity against human HeLa cells assessed as alteration in cell morphology; format: cell-based; outline: as §2
[8] = system: Human respirovirus 3; assay: Antiviral activity against Parainfluenza-3 virus infected in african green monkey Vero cells assessed as reduction in virus-induced cytopathogenicity after 3 days; format: functional, organism-based; details: Human respirovirus 3, Vero, 72 h
[9] = system: Coxsackievirus B4; assay: Antiviral activity against Coxsackievirus B4 infected in african green monkey Vero cells assessed as reduction in virus-induced cytopathogenicity after 3 days; format: functional, organism-based; details: Enterovirus B, 72 h
[10] = system: Human alphaherpesvirus 2; assay: Antiviral activity against HSV2 G infected in human HEL cells assessed as reduction in virus-induced cytopathogenicity after 3 days; format: functional, organism-based; details: Human alphaherpesvirus 2, strain G, 72 h
[11] = system: Human alphaherpesvirus 1; assay: Antiviral activity against thymidine kinase-deficient acyclovir-resistant HSV1 KOS infected in human HEL cells assessed as reduction in virus-induced cytopathogenicity after 3 days; format: functional, organism-based; details: Human alphaherpesvirus 1, KOS, 72 h
[12] = system: Aspergillus niger; assay: Antimicrobial activity against Aspergillus niger after 7 days by tube dilution method; format: functional; details: 168 h; outline: as §1
[13] = system: Staphylococcus aureus; assay: Antimicrobial activity against Staphylococcus aureus after 24 hrs by tube dilution method; format: functional; outline: as §1
[14] = system: Sindbis virus; assay: Antiviral activity against Sindbis virus infected in african green monkey Vero cells assessed as reduction in virus-induced cytopathogenicity after 3 days; format: functional, organism-based; details: 72 h
[15] = system: Punta Toro virus; assay: Antiviral activity against Punta Toro virus infected in african green monkey Vero cells assessed as reduction in virus-induced cytopathogenicity after 3 days; format: functional, organism-based; details: 72 h
[16] = system: Coxsackievirus B4; assay: Antiviral activity against Coxsackievirus B4 infected in human HeLa cells assessed as reduction in virus-induced cytopathogenicity after 3 days; format: functional, organism-based; details: Enterovirus B, 72 h
[17] = system: Respiratory syncytial virus; assay: Antiviral activity against RSV infected in human HeLa cells assessed as reduction in virus-induced cytopathogenicity after 3 days; format: functional, organism-based; details: 72 h
[18] = Cytotoxicity against african green monkey Vero cells assessed as alteration in cell morphology; format: cell-based; details: chlorocebus sabaeus; outline: as §2
[19] = system: Human alphaherpesvirus 1; assay: Antiviral activity against HSV1 KOS infected in human HEL cells assessed as reduction in virus-induced cytopathogenicity after 3 days; format: functional, organism-based; details: Human alphaherpesvirus 1, KOS, 72 h
[20] = system: Mammalian orthoreovirus 1; assay: Antiviral activity against Reovirus 1 infected in african green monkey Vero cells assessed as reduction in virus-induced cytopathogenicity after 3 days; format: functional, organism-based; details: Mammalian orthoreovirus 1, Vero, 72 h

Compound	EC50 [1] [µg/mL]	MBC [2] [µM]	MIC [2] [µM]	EC50 [3] [µg/mL]	MFC [4] [µM]	MIC [4] [µM]	MBC [5] [µM]	MIC [5] [µM]	MCC [6] [µg/mL]	MCC [7] [µg/mL]	EC50 [8] [µg/mL]	EC50 [9] [µg/mL]	EC50 [10] [µg/mL]	EC50 [11] [µg/mL]	MFC [12] [µM]	MIC [12] [µM]	MBC [13] [µM]	MIC [13] [µM]	EC50 [14] [µg/mL]	EC50 [15] [µg/mL]	also measured
O=C(c1ccccc1Br)n1ccnc1-c1ccc([N+](=O)[O-])cc1	> 100	33 (≈ 12.3 µg/mL)	4 (≈ 1.49 µg/mL)	> 100	134 (≈ 49.9 µg/mL)	16 (≈ 5.95 µg/mL)	33 (≈ 12.3 µg/mL)	4 (≈ 1.49 µg/mL)	> 100	> 100	> 100	> 100	> 100	> 100	67 (≈ 24.9 µg/mL)	4 (≈ 1.49 µg/mL)	16 (≈ 5.95 µg/mL)	2 (≈ 0.744 µg/mL)	> 100	> 100	EC50 [16]: > 100 µg/mL; EC50 [17]: > 100 µg/mL; MCC [18]: > 100 µg/mL; EC50 [19]: > 100 µg/mL; EC50 [20]: > 100 µg/mL
O=C(c1ccc([N+](=O)[O-])cc1)n1ccnc1-c1cccc([N+](=O)[O-])c1	> 100	36 (≈ 12.2 µg/mL)	9 (≈ 3.04 µg/mL)	> 100	295 (≈ 99.8 µg/mL)	18 (≈ 6.09 µg/mL)	295 (≈ 99.8 µg/mL)	36 (≈ 12.2 µg/mL)	> 100	> 100	> 100	> 100	> 100	> 100	73 (≈ 24.7 µg/mL)	9 (≈ 3.04 µg/mL)	147 (≈ 49.7 µg/mL)	18 (≈ 6.09 µg/mL)	> 100	100 (≈ 296 µM)	EC50 [16]: > 100 µg/mL; EC50 [17]: > 100 µg/mL; MCC [18]: > 100 µg/mL; EC50 [19]: > 100 µg/mL; EC50 [20]: > 100 µg/mL
O=C(c1ccccc1Br)n1ccnc1-c1ccccc1Cl	> 100	268 (≈ 96.9 µg/mL)	69 (≈ 25 µg/mL)	> 100	138 (≈ 49.9 µg/mL)	17 (≈ 6.15 µg/mL)	268 (≈ 96.9 µg/mL)	69 (≈ 25 µg/mL)	> 100	> 100	> 100	> 100	> 100	> 100	138 (≈ 49.9 µg/mL)	8 (≈ 2.89 µg/mL)	268 (≈ 96.9 µg/mL)	69 (≈ 25 µg/mL)	> 100	> 100	EC50 [16]: > 100 µg/mL; EC50 [17]: > 100 µg/mL; MCC [18]: > 100 µg/mL; EC50 [19]: > 100 µg/mL; EC50 [20]: > 100 µg/mL
O=C(c1ccc([N+](=O)[O-])cc1)n1ccnc1-c1ccc([N+](=O)[O-])cc1	> 100	295 (≈ 99.8 µg/mL)	73 (≈ 24.7 µg/mL)	> 20	147 (≈ 49.7 µg/mL)	18 (≈ 6.09 µg/mL)	295 (≈ 99.8 µg/mL)	36 (≈ 12.2 µg/mL)	> 100	100	> 100	> 100	50 (≈ 148 µM)	45 (≈ 133 µM)	147 (≈ 49.7 µg/mL)	18 (≈ 6.09 µg/mL)	295 (≈ 99.8 µg/mL)	73 (≈ 24.7 µg/mL)	> 100	> 100	EC50 [16]: > 20 µg/mL; EC50 [17]: > 20 µg/mL; MCC [18]: > 100 µg/mL; EC50 [19]: 59 µg/mL (≈ 174 µM); EC50 [20]: > 100 µg/mL
O=C(c1ccccc1Br)n1ccnc1-c1ccc(Cl)cc1	> 100	17 (≈ 6.15 µg/mL)	2 (≈ 0.723 µg/mL)	> 100	138 (≈ 49.9 µg/mL)	17 (≈ 6.15 µg/mL)	17 (≈ 6.15 µg/mL)	2 (≈ 0.723 µg/mL)	> 100	> 100	> 100	> 100	> 100	> 100	69 (≈ 25 µg/mL)	8 (≈ 2.89 µg/mL)	17 (≈ 6.15 µg/mL)	2 (≈ 0.723 µg/mL)	> 100	> 100	EC50 [16]: > 100 µg/mL; EC50 [17]: > 100 µg/mL; MCC [18]: > 100 µg/mL; EC50 [19]: > 100 µg/mL; EC50 [20]: > 100 µg/mL
O=C(c1ccccc1Br)n1ccnc1-c1cccc([N+](=O)[O-])c1	> 100	16 (≈ 5.95 µg/mL)	2 (≈ 0.744 µg/mL)	> 100	268 (≈ 99.7 µg/mL)	16 (≈ 5.95 µg/mL)	268 (≈ 99.7 µg/mL)	33 (≈ 12.3 µg/mL)	> 100	> 100	> 100	> 100	> 100	> 100	67 (≈ 24.9 µg/mL)	16 (≈ 5.95 µg/mL)	33 (≈ 12.3 µg/mL)	4 (≈ 1.49 µg/mL)	> 100	> 100	EC50 [16]: > 100 µg/mL; EC50 [17]: > 100 µg/mL; MCC [18]: > 100 µg/mL; EC50 [19]: > 100 µg/mL; EC50 [20]: > 100 µg/mL
